Source: paper PMC10441415 (bioRxiv, 2023)
“And” between values parts separate entries of the source, which are not always exact repeats. Identical values can stand only once.

What was measured:
[1] = system: Mtb H37Rv; set-up: species or system Mycobacterium tuberculosis; details: in vivo
[2] = system: Mtb H37Rv; set-up: species or system Mycobacterium tuberculosis; details: in vivo; remark: listed apart in the source
[3] = system: lung inflammation of Mtb-infected mice; set-up: species or system BALB/c mice; details: mouse, in vivo
[4] = system: lung inflammation of Mtb-infected mice; set-up: species or system BALB/c mice; details: mouse, in vivo; remark: listed apart in the source
[5] = system: Nos2, Ifn-γ, Tnf-α, Cd38, Egr2; set-up: species or system BALB/c mice; details: mouse, in vivo
[6] = Single-dose plasma pharmacokinetics, intraperitoneal; format: in vivo, BALB/c mice; details: single IP dose, sampling up to 24 hours
Procedure, shortened: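 Female BALB/c mice, 9–11 weeks old, each received one intraperitoneal dose (5 or 10 mg/kg) of the test compound, a tin metalloporphyrin HO-1 inhibitor, in sodium phosphate buffer (pH 7.4 – 7.8). Blood was drawn from three mice per time point at 0.25, 0.5, 1, 2, 4, 8 and 24 h. Plasma was assayed by LC-MS/MS. t1/2, tmax, Cmax, AUClast and AUCInf came from noncompartmental analysis.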

[7] = mouse, in vivo, ip
[8] = system: human peripheral blood mononuclear cells; details: cited from earlier work
[9] = system: naive CD4+ and CD8+ T cells; details: via interactions with CD14+ monocytes in vitro; cited from earlier work
[10] = system: Mtb; details: C57BL/6 mice, chronic phase of infection; cited from earlier work
[11] = system: Mtb-infected U937 cells; details: cited from earlier work
[12] = chronic treatment, wild-type mice; cited from earlier work

Row | SMILES | Additive effect on lung CFU when co-administered with SPaO [1] | Enhancement of the bactericidal activity of RHZ [1] | Mean lung log10 CFU count (±SD) at W2 [1] [log10 CFU] | Mean lung log10 CFU count (±SD) at W4 [1] [log10 CFU] | Mean lung log10 CFU count (±SD) at W6 [1] [log10 CFU] | Reduction of mean lung bacillary burden relative to vehicle control [1] [log10 CFU] | Lung bacillary burdens relative to the SPaO regimen [2] | Microbiological relapse rates [2] | Gross or histological lung pathology [3] | Lung/body weight ratio versus SPaO control regimen [4] | Cd38 expression in lung compared to any other treatment group [5] | Tnf-α expression in lung relative to vehicle [5] | Last time point with detectable blood concentrations [6] [h] | Tolerability [7] | Expression of pro-inflammatory cytokines [8] | Activation, proliferation, and maturation of naive CD4+ and CD8+ T cells [9] | Reduction of mean lung bacterial burden relative to vehicle control [1] | Lung bacillary burden [10] | Secretion of proinflammatory cytokines, including TNF-α [11] | Tubulointerstitial inflammation and fibrosis [12]
1 | CCC1=C(C)c2cc3[n-]c(cc4[n-]c(cc5nc(cc1n2)C(C)=C5CC)c(C)c4CCC(=O)O)c(CCC(=O)O)c3C.[Cl-].[Cl-].[Sn+4] [SnMP, stannsoporfin] | neither SnPP nor SnMP adjunctive therapy showed an additive effect | did not significantly enhance | 5.73 ± 0.22 | 5.36 ± 0.31 | 5.98 ± 0.06 | 0.67 | did not significantly alter | did not reduce microbiological relapse rates | did not significantly alter | did not differ statistically | significantly higher expression | reduced expression | 8 | well tolerated | induces the expression of pro-inflammatory cytokines | induce the activation, proliferation, and maturation | – | – | – | –
2 | C=Cc1c2[n-]c(c1C)/C=c1\[n-]/c(c(C)c1C=C)=C\c1[n-]c(c(CCC(=O)O)c1C)C=c1[n-]/c(c(C)c1CCC(=O)O)=C\2.[Sn+4] [SnPP, tin-protoporphyrin IX] | neither SnPP nor SnMP adjunctive therapy showed an additive effect | did not significantly enhance | 5.52 ± 0.29 | 5.30 ± 0.30 | 5.30 ± 0.19 | 0.88 | – | – | – | – | – | – | 8 | – | – | – | 1.2 log10 CFU and 1.1 log10 CFU | reduced the lung bacillary burden alone | reduced the secretion of proinflammatory cytokines | can induce tubulointerstitial inflammation and fibrosis
